Bioassay records (PubChem)
Neddylation inh: inhibitors of cullin neddylation, primary screen, biochemical, TR-FRET, uHTS, NAE and Ubc12; 0.58% of 360,000 active; inhibition, % at 25 µM; NEDD8-conjugating enzyme Ubc12 (Homo sapiens) + NEDD8-activating enzyme E1 regulatory …; AID 651699, 2012; in the data active = inhibition above about 36%
UCH37 DUB inh: inhibitors of human UCH37 deubiquitinase, primary screen, biochemical, Ub-AMC cleavage, fluorescence; 0.33% of 330,000 active; Ubiquitin carboxyl-terminal hydrolase isozyme L5 (Homo sapiens), Q9Y5K5; purified proteasome/UCH37; inhibition, % (test concentration not listed);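 active = mean inhibition over replicate wells above about 20%, limit read from the data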
Target sequence (Q9Y5K5 whole entry, looked up): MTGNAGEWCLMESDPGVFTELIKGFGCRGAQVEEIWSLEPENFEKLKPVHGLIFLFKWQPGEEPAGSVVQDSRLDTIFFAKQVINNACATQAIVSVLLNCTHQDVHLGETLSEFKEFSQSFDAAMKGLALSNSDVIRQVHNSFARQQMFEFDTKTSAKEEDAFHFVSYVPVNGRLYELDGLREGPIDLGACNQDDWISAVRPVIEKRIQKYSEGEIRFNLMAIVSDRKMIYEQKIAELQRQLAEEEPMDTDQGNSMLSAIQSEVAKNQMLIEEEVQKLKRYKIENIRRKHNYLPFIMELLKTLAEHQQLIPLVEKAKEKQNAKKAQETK
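System: Proteasome-associated human UCH37 deubiquitinase; Input: 0.15 nM proteasome in added enzyme buffer; Also added: Ub-AMC substrate from 1 µM stock; Incubation: 30 min compound-proteasome preincubation then 25 min substrate reaction, room temperature; Detection: fluorescence, ex 355 nm, em 460 nm; Read-out: % inhibition of Ub-AMC cleavage fluorescence; Benchmarks: no-proteasome and no-compound wells.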
CTSL1 counter: Fasciola hepatica cathepsin L1 inhibitors, primary screen, counter-screen for PFM18AAP inhibitor project, biochemical, QFRET, fluorogenic peptide substrate; recombinant F. hepatica cathepsin L1, Z-Leu-Arg-MCA fluorescence; inhibition, % at 5.96 µM; 0.49% of 300,000 active;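 active = inhibition above the mean of all tested compounds plus 3 SD, set per screening campaign, cut at about 17% in these data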
SUMO HTRF inh: inhibitors of in vitro SUMOylation cascade, primary screen, biochemical, HTRF, uHTS | SUMO-conjugating enzyme UBC9 (Homo sapiens), P63279 | HTRF SUMOylation assay, SAE1/SAE2 + UBC9 | inhibition, % at 35 µM | 0.36% of 290,000 active | AID 2006, 2009; in the data active = inhibition above about 50%, passing the limit was not always enough
Target sequence (P63279 whole entry, looked up): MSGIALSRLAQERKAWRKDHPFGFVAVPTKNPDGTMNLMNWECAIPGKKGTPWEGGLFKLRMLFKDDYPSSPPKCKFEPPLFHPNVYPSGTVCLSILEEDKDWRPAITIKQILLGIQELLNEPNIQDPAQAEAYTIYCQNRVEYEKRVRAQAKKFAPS
Neddyl inh conf: blockade of NEDD8 conjugation to cullin – biochemical, TR-FRET, single concentration, confirmation. shares compounds with Neddylation inh. TR-FRET cullin neddylation biochemical assay. calls only at 25 µM. 13% of 1,800 active. AID 652217, 2013; in the data active = inhibition above about 40%;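 note: neddylation substrate is the cullin 1 ring ligase complex with SKP2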
Hits are given with their value; – = inactive; · = no result given; + = active, no number. The list is not random: actives were taken first. Their share in the collection is about 1.4%.

SMILES	Neddylation inh	UCH37 DUB inh	CTSL1 counter	SUMO HTRF inh	Neddyl inh conf
Cc1nnc(N2CCC(C(=O)NC3CCC(C)CC3)CC2)c2nn(-c3ccc(Cl)cc3)c(C)c12 (stereo not given)	45.8	–	–	–	–
COc1cc(-c2cc(C(=O)N3CCN(c4ccccn4)CC3)c3ccccc3n2)cc(OC)c1OC	41.8	–	–	·	–
CSc1c(C#N)c(N)c(C#N)c2c1COC(C)(C)C2	–	–	17	–	·
COc1ccc(CCC(=O)OCC(=O)N(C)c2c(N)n(Cc3ccccc3)c(=O)[nH]c2=O)cc1	–	–	–	·	·
Cc1nn(-c2ccccc2)c2nc(Cl)c(C(=O)O)cc12	·	–	–	–	·
CC(=O)c1ccc2c(c1)c(C#N)c1ccccc1[n+]2[O-]	41.3	–	·	–	+
COc1ccc(OC)c(-c2cc(C(=O)N/N=C/c3ccc(F)cc3)c3ccccc3n2)c1	38.9	·	–	·	·
Cc1ccc(-c2cc(C(=O)NCc3ccccn3)c3ccccc3n2)cc1	40.6	–	–	–	–
CN(C)CCCNc1ncnc2oc(-c3ccccc3)c(-c3ccccc3)c12	42	–	–	–	–
N#C/C(=C\c1c(Cl)cccc1Cl)c1nc2ccccc2[nH]1	46.0	–	–	–	+
Cn1c(=O)c(Cc2ccccc2)c(O)c2ccccc21	–	–	–	–	·
CCC(=NNC(=O)CNc1ccc(Cl)cc1C)c1ccccc1	·	–	·	·	·
COc1ccc(-c2[nH]ncc2/C=C(/C#N)C(=O)NC2CCCCCC2)cc1	40.8	–	–	–	–
CCOC(=O)c1sc(=NC(=O)c2c(F)cccc2F)n(C)c1C	–	–	18	–	·
Cn1c(=O)c2nnn(/N=C(\c3ccccc3)C3CC3)c2n(C)c1=O	–	·	–	–	·
CCN(CC)C(=O)C(=O)NN=Cc1cccs1	·	–	·	·	·
CCCCC(=O)NC(c1ccc(Cl)cc1Cl)c1ccc2cccnc2c1O (stereo not given)	–	·	·	–	·
COc1ccc(CNC(=S)NN=Cc2ccncc2)cc1	·	34	·	·	·
O=C(O)c1cc(NN=C/C=C/c2ccccc2[N+](=O)[O-])ccc1Cl	·	–	·	·	·
COc1ccc(-c2nn(C)c3sc(C(=O)NCCN(C)C)cc23)cc1OC	–	·	–	–	·
COc1ccc2oc(C(=O)NCC(c3ccco3)N(C)C)c(C)c2c1 (stereo not given)	50	–	–	·	·
Cc1ccc2nc(N(CCN(C)C)C(=O)/C=C/c3cccs3)sc2c1	–	–	–	–	·
COc1ccc(C(=O)NN=c2oc3ccccc3cc2C(N)=O)cc1	·	–	·	·	·
Cc1nn(-c2ccccc2)c2nc3c(cc12)C(=O)CCC3	43.6	–	–	–	–
S=C(Nc1ccc2nc(-c3ccccn3)c(-c3ccccn3)nc2c1)N1CCOCC1	46.7	–	–	–	–
SMILES	Neddylation inh	UCH37 DUB inh	CTSL1 counter	SUMO HTRF inh	Neddyl inh conf
COC(=O)c1ccccc1N/C=C1\CCc2c(c(C)nn2-c2ccccn2)C1=O	37.5	–	–	–	–
COC(=O)c1cccc(CN2C(=O)SC(Nc3ccccc3)C2=O)c1 (stereo not given)	37	–	–	–	–
CCN1CC(=NS(=O)(=O)N=C2CN(CC)C(=O)N2CC)N(CC)C1=O	·	–	·	·	·
CCc1c(C)n2nc(C)cc2[nH]c1=O	46.9	–	–	–	+
Cc1cc(C)cc(C(=O)NN=Cc2ccoc2)c1	·	–	·	·	·
CC(=O)Nc1nonc1-c1nc2ccccc2n1CCC#N	45	–	–	–	–
O=C1C2C(C(=O)N1N=Cc1cc(Br)cc([N+](=O)[O-])c1O)C1C=CC2C12CC2 (stereo not given)	·	–	·	·	·
COc1cccc(/C=C/C(=O)OCC(=O)c2cc(C)n(CC3CCCO3)c2C)c1OC (stereo not given)	42.9	–	–	–	–
Cc1cccc(NC2=C/C(=N/S(=O)(=O)c3cccs3)c3ccccc3C2=O)c1	–	·	53.9	–	·
Cc1ccccc1-c1cc2nc(C)c(Cl)c(=O)n2[nH]1	50	–	–	·	–
COc1ccc(OC)c(C2C(C#N)=C(N)Oc3cc(N)ccc32)c1 (stereo not given)	–	–	–	–	·
COC(=O)c1ccc2[nH]c3c(c2c1)CC(C)CC3 (stereo not given)	40	–	–	–	+
Cc1nc(-c2ccc(S(=O)(=O)N3CCCCCC3)cc2)cs1	–	–	–	–	·
C=C(C)C1CC=C(C)C(=NNC(=O)CCC(=O)Nc2ccccc2Cl)C1 (stereo not given)	·	–	·	·	·
N#Cc1c2c(c(NCCOCCO)n3c1nc1ccccc13)CCCC2	48.7	–	–	–	+
CCN(CC)C1=N/C(=C\c2ccc(OC)cc2)C(=O)N1c1ccccc1	48	–	–	–	–
O=C1Nc2ccccc2C1=Nc1sc2c(c1C(=O)Nc1ccccc1)CCCC2	·	–	·	·	·
CC(Oc1ccc2c(-c3ccccc3)cc(=O)oc2c1)C(=O)N1CCOCC1 (stereo not given)	–	–	·	·	·
COCCCn1c(=O)c2sccc2n2c(CCCC(=O)NCc3ccc(F)cc3)nnc12	42.0	–	–	–	–
CCC(=O)Nc1nnc(/C=C/c2ccccc2)s1	46.6	–	–	–	–
COCCNC(=O)CCC1CCN(Cc2ccc(-c3ccccc3)cc2)CC1	–	–	–	79.7	·
Oc1ccc(C=Nc2ccc3ncccc3c2)c(O)c1	·	·	–	65	·
Nc1nnc(-c2ccccc2Cl)s1	–	–	–	–	·
COc1ccc(-c2cc(C(=O)N3CCN(c4ccccc4O)CC3)c3ccccc3n2)cc1OC	54.4	–	–	–	+
COC(=O)C1=C(C)NC2=C(C(=O)C(C(=O)OC)C(c3ccc(OC)cc3)C2)C1c1ccccn1 (stereo not given)	49	–	–	–	·
SMILES	Neddylation inh	UCH37 DUB inh	CTSL1 counter	SUMO HTRF inh	Neddyl inh conf
CC(CC(=O)Nc1ccc2c(c1)OCCO2)=NNC(=O)COc1ccccc1	·	–	·	·	·
COc1ccc(C(C(=O)NCC2CCCO2)N(C(=O)c2snc(C(N)=O)c2N)c2ccccc2)cc1OC (stereo not given)	50.1	–	·	–	+
O=C(NC(=S)NNC(=O)[C@H]1C[C@@H]1c1ccccc1)c1ccc(F)cc1	–	–	–	–	·
CN(C)c1oc(-c2ccccc2Cl)nc1C#N	40.7	–	–	–	–
Cc1nc2cc(-c3ccsc3-n3c(C)ccc3C)[nH]n2c(=O)c1Cl	–	·	–	–	·
O=C(Nc1ccc(-c2cn3ccccc3n2)cc1)c1ccc(Cl)cc1	–	–	–	–	·
COc1ccc(Nc2nc(NCc3ccco3)nc(NN=Cc3ccccc3)n2)cc1	·	–	·	·	·
CCN(CC)c1ccc(/C=N/NC(=O)CNC(=O)c2ccc3c(c2)OCCO3)cc1	·	·	–	–	·
